Legend:
[1] = biological target: T1, Human immunodeficiency virus type 1 integrase (Human immunodeficiency virus 1, UniProt Q7ZJM1); experiment: Inhibition of recombinant His6-tagged HIV-1 integrase 3' strand transfer activity
[2] = Cytotoxicity against human MT4 cells; type: cell-based
[3] = Inhibition of recombinant His6-tagged HIV-1 integrase binding to FLAG-tagged LEDGF/p75 (unknown origin) interaction expressed in Escherichia coli BL21(DE3) treated 30 mins before LEDGF/p75 addition measured after 60 mins by AlphaScreen assay
How it was run: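 His6-IN (300 nM final) with compound for 30 min at 4 °C. FLAG-LEDGF/p75 (300 nM final) added for 60 min at 4 °C. Ni-chelate donor and anti-FLAG acceptor beads added, 1 h at 30 °C, light exposure minimized. Acceptor emission read. IC50 is the 50% inhibition of the interaction.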

[4] = test system: Human immunodeficiency virus 1; experiment: Antiviral activity against HIV1 infected in human MT4 cells assessed as virus-induced cytopathic effect by MTT assay; type: functional, organism-based; conditions: Human immunodeficiency virus 1, MT4
[5] = Inhibition of recombinant His6-tagged HIV-1 integrase binding to FLAG-tagged LEDGF/p75 (unknown origin) interaction expressed in Escherichia coli BL21(DE3) at 20 uM treated 30 mins before LEDGF/p75 addition measured after 60 mins by quench assay
How it was run: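 Emission-quench counter-screen run like the IN–LEDGF/p75 AlphaScreen, with FLAG-tagged GST (500 nM final) instead of both proteins. Same buffer, Ni-chelate donor and anti-FLAG acceptor beads, 1 h at 30 °C, acceptor emission read. Reported as percent inhibition at a single compound concentration.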

[6] = biological target: T1, Human immunodeficiency virus type 1 integrase; experiment: Inhibition of recombinant His6-tagged HIV-1 integrase 3' processing activity

T1 sequence (Q7ZJM1 whole entry): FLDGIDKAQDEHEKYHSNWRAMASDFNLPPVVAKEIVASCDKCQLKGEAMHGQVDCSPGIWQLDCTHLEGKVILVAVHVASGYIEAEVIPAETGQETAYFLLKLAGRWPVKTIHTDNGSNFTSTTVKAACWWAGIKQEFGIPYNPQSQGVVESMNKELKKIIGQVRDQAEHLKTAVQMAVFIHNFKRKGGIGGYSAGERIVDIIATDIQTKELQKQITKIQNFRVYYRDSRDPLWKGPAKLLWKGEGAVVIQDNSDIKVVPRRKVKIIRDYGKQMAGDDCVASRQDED

SMILES	IC50 [1]	IC50 [3]	inhibition [5]	IC50 [6]	CC50 [2]	EC50 [4]
O=C(NCc1ccc(F)cc1)c1nc[nH]c1C(=O)O	> 20 µM	> 20 µM	< 50%	> 20 µM	> 20 µM	> 20 µM
O=C(Nc1ccccn1)c1nc[nH]c1C(=O)N1CCOCC1	> 20 µM	> 20 µM	< 50%	> 20 µM	> 20 µM	> 20 µM
CNC(=O)c1[nH]cnc1C(=O)Nc1ccccn1	> 20 µM	> 20 µM	< 50%	> 20 µM	> 20 µM	> 20 µM
O=C(Nc1ccc(F)cc1)c1nc[nH]c1C(=O)O	> 20 µM	10 µM	< 50%	> 20 µM	> 20 µM	> 20 µM
O=C(Nc1ccccc1O)c1nc[nH]c1C(=O)N1CCC(O)CC1	> 20 µM	> 20 µM	< 50%	> 20 µM	> 20 µM	> 20 µM
Cc1ccc(NC(=O)c2[nH]cnc2C(=O)NN)cc1	> 20 µM	16 µM	< 50%	> 20 µM	> 20 µM	> 20 µM
COC(=O)c1[nH]cnc1C(=O)Nc1ccc(F)cc1	> 20 µM	> 20 µM	< 50%	> 20 µM	> 20 µM	> 20 µM
O=C(Nc1ccccc1O)c1nc[nH]c1C(=O)N1CCOCC1	> 20 µM	> 20 µM	< 50%	> 20 µM	> 20 µM	> 20 µM
Nc1ccc(NC(=O)c2nc[nH]c2C(=O)O)cc1	> 20 µM	1 µM	< 50%	> 20 µM	> 20 µM	> 20 µM
O=C(Nc1ccccc1)c1nc[nH]c1C(=O)O	> 20 µM	6 µM	< 50%	> 20 µM	> 20 µM	> 20 µM
NNC(=O)c1[nH]cnc1C(=O)Nc1ccccn1	> 20 µM	0.4 µM	< 50%	> 20 µM	> 20 µM	> 20 µM

More lines, main results first:

IC50 [1]	IC50 [3]	inhibition [5]	IC50 [6]	SMILES	CC50 [2]	EC50 [4]
> 20 µM	13 µM	< 50%	> 20 µM	O=C(Nc1ccccn1)c1nc[nH]c1C(=O)O	> 20 µM	> 20 µM
> 20 µM	> 20 µM	< 50%	> 20 µM	O=C(Nc1ccccn1)c1nc[nH]c1C(=O)N1CCC(O)CC1	> 20 µM	> 20 µM
> 20 µM	5.3 µM	< 50%	> 20 µM	O=C(Nc1ccc([N+](=O)[O-])cc1)c1nc[nH]c1C(=O)O	> 20 µM	> 20 µM
> 20 µM	> 20 µM	< 50%	> 20 µM	O=C(Nc1ccccc1O)c1nc[nH]c1C(=O)N1CCNCC1	> 20 µM	> 20 µM
> 20 µM	> 20 µM	< 50%	> 20 µM	O=C(Nc1ccccn1)c1nc[nH]c1C(=O)N1CCNCC1	> 20 µM	> 20 µM
